Assay outcomes from PubChem.
Most compounds without a hit are left out; they make up all but 2.3% or so of the library.
TRPC6 inhibitor: blocks the mouse TRPC6 cation channel | B-score at 10 µM | HEK293-TRPC6, membrane potential dye, ACh-evoked depolarization; stronger effect = lower value | 310,000 tested, 1.1% active;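 active means B-score under library mean minus 3 SD, initial fluorescence not abnormally high, positive integrated signal ratio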;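 further: B-score derived from integrated fluorescence ratio over the kinetic read; more negative B-score means stronger inhibition of depolarization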
TRPC6 activator: mouse TRPC6 channel activation; 310,000 tested, 0.13% active; B-score at 10 µM; AID 2550; Q61143; HEK293-TRPC6 membrane potential dye fluorescence; stronger effect = higher value;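 active means B-score of the integrated fluorescence ratio above library mean plus 3 SD, and starting fluorescence ratio within library mean plus 5 SD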;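 further: higher score means more depolarization so channel activation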
TRPC4 PAM: allosterically enhances the mouse TRPC4 cation channel | Q9QUQ5 | HEK293 TRPC4beta/mu-opioid, DAMGO EC20, Fluo-4 Ca2+ flux; stronger effect = higher value | B-score at 10 µM | 310,000 tested, 0.42% active | AID 2227;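 active means B-score of calcium response area above 5 SD of library B-scores, with initial fluorescence ratio within 5 SD of library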;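 further: B-score of integrated fluorescence ratio over time as area under calcium response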
Target sequence (Q9QUQ5 whole entry, looked up): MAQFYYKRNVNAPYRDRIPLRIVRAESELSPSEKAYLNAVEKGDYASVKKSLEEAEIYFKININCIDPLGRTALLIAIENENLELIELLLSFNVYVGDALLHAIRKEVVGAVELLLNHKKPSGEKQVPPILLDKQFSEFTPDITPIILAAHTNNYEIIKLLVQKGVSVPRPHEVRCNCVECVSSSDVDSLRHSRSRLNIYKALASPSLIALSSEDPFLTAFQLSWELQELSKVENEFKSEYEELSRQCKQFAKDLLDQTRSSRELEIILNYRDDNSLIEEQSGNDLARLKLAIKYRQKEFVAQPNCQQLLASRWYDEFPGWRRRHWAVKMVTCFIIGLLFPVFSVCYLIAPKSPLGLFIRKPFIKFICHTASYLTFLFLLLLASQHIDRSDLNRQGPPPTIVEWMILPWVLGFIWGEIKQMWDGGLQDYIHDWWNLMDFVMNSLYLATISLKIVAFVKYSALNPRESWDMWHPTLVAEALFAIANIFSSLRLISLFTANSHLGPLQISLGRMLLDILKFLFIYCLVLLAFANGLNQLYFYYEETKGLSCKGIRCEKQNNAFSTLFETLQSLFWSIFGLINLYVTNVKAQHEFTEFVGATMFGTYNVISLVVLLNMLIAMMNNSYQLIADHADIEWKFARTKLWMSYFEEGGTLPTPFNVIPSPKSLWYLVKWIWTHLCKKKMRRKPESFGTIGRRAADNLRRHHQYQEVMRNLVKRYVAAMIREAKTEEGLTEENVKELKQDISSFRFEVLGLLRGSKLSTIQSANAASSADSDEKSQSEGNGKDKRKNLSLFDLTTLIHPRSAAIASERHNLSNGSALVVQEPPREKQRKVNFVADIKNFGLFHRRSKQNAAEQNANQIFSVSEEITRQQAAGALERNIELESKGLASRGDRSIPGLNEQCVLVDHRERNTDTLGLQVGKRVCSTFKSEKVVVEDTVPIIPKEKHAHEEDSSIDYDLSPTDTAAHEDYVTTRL
TRPC4 block: blocks the mouse TRPC4 cation channel | Q9QUQ5 | HEK293 TRPC4beta/mu-opioid, DAMGO-evoked Fluo4 calcium flux; stronger effect = lower value | B-score at 10 µM | 300,000 tested, 0.39% active | AID 2247;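 active means B-score over 3 SD under the library average, no early fluorescence shift, positive overall ratio signal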
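Material: HEK293 cells with stable TRPC4beta plus mu-opioid receptor expression; probe or stimulus: DAMGO in two steps, submaximal then maximal; technique: Fluo4 calcium fluorescence by kinetic imaging, 5 s 1 Hz baseline; measure: integrated fluorescence ratio relative to baseline, converted to per-well B score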
TRPC4 agonist: TRPC4 (mouse) channel activation | Q9QUQ5 | HEK293 TRPC4beta/mu-opioid, Fluo4 calcium fluorescence; stronger effect = higher value | B-score at 10 µM | 310,000 tested, 0.49% active;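 active means B-score above 5 SD of library B-scores, and initial fluorescence ratio not above library mean plus 5 SD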;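 further: positive B-score marks a calcium rise read as TRPC4 activation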
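Technique: kinetic Fluo4 calcium fluorescence; Test system: TRPC4beta and mu-opioid receptor HEK293 stable cells; Measure: B-scored integrated calcium fluorescence ratio; Benchmarks: low control buffer alone, high control maximal DAMGO; Schedule: 45 min room-temperature Fluo4 loading, 110 s read.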
TRPC4 spec 2: second check of whether TRPC6 inhibitors also affect mouse TRPC4; inhibition, % at 10 µM; shares compounds with TRPC6 inhibitor; HEK293 TRPC4/MOR, membrane potential dye fluorescence; channel activated by saturating DAMGO dose; AID 2776; 920 tested, 42% active;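 active means compounds whose fluorescence signal differed from control wells by over 3 SD, either direction, in both duplicate plates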
TRPC4 spec: tests whether TRPC6 inhibitors also affect mouse TRPC4 | shares compounds with TRPC6 inhibitor | HEK293 TRPC4/mu-opioid, membrane potential fluorescence | activity change, negative = inhibition, % at 10 µM | 920 tested, 61% active | AID 2777;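 active means rise or fall in signal beyond 3 SD of buffer-only wells in both replicate plates, either sign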;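 further: integrated kinetic ratio of fluorescence range over baseline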
HEK293 MPD ctr 2-1: parental HEK293 nonspecific activity of TRPC6 inhibitors, second screen. AID 2779. signal change vs control, % at 10 µM. shares compounds with TRPC6 inhibitor. 920 tested, 31% active. parental HEK293 membrane potential dye fluorescence; maximal acetylcholine challenge after compound addition;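 active means membrane potential signal moving either way by over 3 SD of the maximum-effect control, in both duplicate plates, meaning non-specific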
HEK293 MPD ctr-1: counter-screen for TRPC6 inhibitors: effect in parental HEK293 cells; shares compounds with TRPC6 inhibitor; parental HEK293 membrane potential dye fluorescence; membrane potential signal change, % at 10 µM; 920 tested, 60% active; AID 2780;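 active means membrane potential signal shifting up or down by more than 3 SD of buffer-only wells, on both duplicate plates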
HEK293 MPD ctr-2: counter-screen for TRPC6 modulators: effect in parental HEK293 cells. shares compounds with TRPC6 inhibitor. membrane potential dye fluorescence. membrane potential signal change, % at 10 µM. 2,400 tested, 51% active. AID 488924;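 active means membrane potential signal moves up or down beyond 5 SD from buffer-only wells, on both duplicate plates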
HEK293 MPD ctr 2-2: second check of TRPC6 modulator effects in parental HEK293 cells; membrane potential dye fluorescence; after compound, maximal acetylcholine stimulation; AID 488926; shares compounds with TRPC6 inhibitor; 2,400 tested, 14% active; inhibition, % at 10 µM;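 active means membrane potential signal drops by more than 5 SD from the mean control signal, in both duplicate plates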;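 further: plate controls were acetylcholine ECmax control wells for no effect and buffer only wells for full effect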
TRPC4/MOR mod: tests whether TRPC6 modulators also affect mouse TRPC4; shares compounds with TRPC6 inhibitor; HEK293 TRPC4/mu-opioid, membrane potential fluorescence; percent change from control (negative = decrease, positive = increase), % at 10 µM; 2,400 tested, 69% active; AID 488927;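 active means membrane potential signal moved up or down beyond 5 SD of buffer control wells, in both duplicate plates, actives on both sides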;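 further: plate controls were assay buffer wells for no effect and DAMGO maximal-effect wells for full effect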
TRPC4/MOR inh 2: second selectivity test of TRPC6 modulators against mouse TRPC4; shares compounds with TRPC6 inhibitor; HEK293 TRPC4/mu-opioid, membrane potential dye fluorescence; stimulated with maximal-effect DAMGO; inhibition, % at 10 µM; 2,400 tested, 55% active;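 active means drop in membrane potential signal beyond 5 SD of the control wells in both duplicate plates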;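 further: TRPC4 counter screen for TRPC6 hits run under conditions tuned for TRPC6 not TRPC4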
TRPC6 block conf: mouse TRPC6 inhibitor confirmation; shares compounds with TRPC6 inhibitor; HEK293-TRPC6, membrane potential dye, ACh-evoked depolarization; inhibition, % at 10 µM; 3,300 tested, 43% active;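 active means fluorescence ratio falls more than 5 SD below the full-stimulation control mean, in both duplicate runs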;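 further: integrated fluorescence ratio of peak minus minimum over baseline after agonist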
TRPC6 act confirm: confirmation of mouse TRPC6 activators | shares compounds with TRPC6 inhibitor | HEK293-TRPC6 membrane potential dye fluorescence, FDSS | activation, % at 10 µM | AID 488961 | 2,800 tested, 11% active;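 active means ratio signal rise beyond 5 SD above unstimulated control wells' mean, seen in both duplicate runs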;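 further: plate controls were buffer EC0 wells for no effect and acetylcholine ECmax response for full effect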
* = called active by the depositor; i = inactive; x = no result given.

SMILES	TRPC6 inhibitor	TRPC6 activator	TRPC4 PAM	TRPC4 block	TRPC4 agonist	HEK293 MPD ctr-2	HEK293 MPD ctr 2-2	TRPC4/MOR mod	TRPC4/MOR inh 2	TRPC6 block conf	TRPC6 act confirm	others
COc1ccccc1OCC(=O)NCCS(=O)(=O)N1CCN(c2ccc(F)cc2)CC1	-5.4*	i	i	i	i	i	i	i	i	i	i
CCOc1ccc(CN(C)C(=O)c2ccc3ccccc3n2)cc1	-5.8*	i	i	i	i	i	i	i	i	i	i
COc1ccc(CCn2c(=N)c(C(=O)NCc3ccco3)cc3c(=O)n4ccccc4nc32)cc1	-5.9*	i	i	i	i	-164%*	i	-36%*	i	i	i
COc1ccc2c(c1)C=C(CN1CCC(CO)(CCc3ccccc3)CC1)CO2	i	i	i	-6*	i	x	x	x	x	x	x
Cn1ccc(C(=O)OCC(=O)Nc2ccccc2Cl)n1	i	i	i	i	i	x	x	x	x	x	x
COCCCNC(=O)CN(CCc1ccccc1)S(=O)(=O)c1ccc(OC)cc1	i	i	i	i	i	x	x	x	x	x	x
CC#CC(=O)N1CCC(Oc2cccc(C(=O)NCc3ccccn3)c2)CC1	i	i	i	i	i	x	x	x	x	x	x
Cc1cc(C)c(OCCCCN2CCNCC2)c(C)c1	-5.7*	i	i	i	i	i	i	i	54%*	44%*	x
Clc1ccc(SCCCCn2cncn2)cc1	i	i	i	i	i	x	x	x	x	x	x
Cn1c(-c2ccccc2)cnc1NCc1cc2c(cc1[N+](=O)[O-])OCO2	-5.6*	i	i	i	i	i	i	-24%*	68%*	i	i
CC(C)(C)CN1CCN(Cc2cccnc2)CC1CCO (configuration not stated)	i	i	i	i	i	x	x	x	x	x	x
OC(CNCC1CCCO1)Cn1c2ccccc2c2ccccc21 (configuration not stated)	-6.5*	i	i	i	i	312%*	73%*	36%*	65%*	84%*	x
CC(C)C(NC(=O)c1ccc(C(C)(C)C)cc1)C(=O)NCCc1ccccn1 (configuration not stated)	i	i	i	i	i	x	x	x	x	x	x
COC(=O)c1ccc([C@H]2CC(=O)O2)cc1	i	i	i	i	i	x	x	x	x	x	x
COc1cc(OC)c2nc(C)c3c(c2c1)N(c1ccc(O)cc1)CC3	-7.2*	i	i	i	i	-174%*	101%*	-18%*	42%*	i	i
CCOc1ccc(OCCC(=O)OCC(=O)NC(C)c2ccccc2)cc1 (configuration not stated)	i	i	i	i	i	x	x	x	x	x	x
Cc1ccc(-c2cnc(SCCNC(=O)c3ccco3)[nH]2)cc1	i	i	i	i	i	x	x	x	x	x	x
COc1ccccc1N1CCN(C(=O)c2cc(-c3ccc(C)cc3)on2)CC1	i	i	i	i	i	x	x	x	x	x	x
CCOCCc1nnc(NC(=O)COC)s1	i	i	i	i	i	x	x	x	x	x	x
O=C(Nc1ccc(NC(=O)C2CC2)cc1)c1cccs1	i	i	i	i	i	x	x	x	x	x	x
COc1ccc(OC)c(/C=C2\SC(=S)N(C(C(=O)O)c3ccccc3)C2=O)c1 (configuration not stated)	i	18*	i	i	i	412%*	i	83%*	i	i	175%*
COc1ccc(C2=NOC(C)(c3nnc(-c4ccccc4)o3)C2)cc1 (configuration not stated)	i	i	i	i	i	x	x	x	x	x	x
O=C(CCC1CCCCC1)NCCN1C2=NC[C@@H](Cc3ccccc3)N2C[C@H]1Cc1ccc(O)cc1	-5.5*	i	i	i	i	i	i	i	i	i	i
NC(=O)Cc1nc(-c2ccccc2)cs1	i	i	i	i	i	x	x	x	x	x	x
COc1ccc(C2Nc3cccc4cccc(c34)N2)cc1	-5*	i	i	i	i	i	i	-16%*	45%*	i	i
SMILES	TRPC6 inhibitor	TRPC6 activator	TRPC4 PAM	TRPC4 block	TRPC4 agonist	HEK293 MPD ctr-2	HEK293 MPD ctr 2-2	TRPC4/MOR mod	TRPC4/MOR inh 2	TRPC6 block conf	TRPC6 act confirm	others
Oc1ccccc1/C=N/Nc1cc(N2CCCC2)nc(N2CCCC2)n1	-5.2*	i	i	i	i	i	i	16%*	i	i	x
Cc1ccc(Oc2ccc(NC(=O)Cn3ccsc3=N)cc2)cc1	-8.3*	i	i	i	60*	x	x	x	x	89%*	i	TRPC4 spec 2=29%*;TRPC4 spec=i;HEK293 MPD ctr 2-1=i;HEK293 MPD ctr-1=i
CCOCCN1CCN(C2c3ccccc3CSc3ccccc32)CC1 (configuration not stated)	-8.3*	i	i	i	i	x	x	x	x	i	x	TRPC4 spec 2=72%*;TRPC4 spec=18%*;HEK293 MPD ctr 2-1=i;HEK293 MPD ctr-1=9.5%*
O=C(CSCc1ccc(F)cc1)N1CCN(c2ccc(F)cc2)CC1	-5.4*	i	i	i	i	i	i	i	i	i	i
CCCC(=O)NC(=S)Nc1ccc(S(=O)(=O)Nc2ccc(OCC)cc2)cc1	i	i	i	i	i	x	x	x	x	x	x
CC1=NN(C(N)=S)C(=O)C1N=Nc1cccc([N+](=O)[O-])c1 (configuration not stated)	-5.3*	i	i	i	i	i	i	i	i	i	i
